Active and inactive are the calls of the source. No cut-off for these calls is given here. Some results are limits rather than exact numbers.

In test [1] the target is Glutamate NMDA receptor (Rattus norvegicus) (UniProt P35439+Q00959+Q00960+Q00961+Q62645+Q8VHN2+Q9R1M7). The experiment in a line: Binding affinity towards NMDA receptor; not active. Format: protein-complex assay. Summed up:
(§1)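 Radioligand competition binding on native ionotropic glutamate receptors in rat brain membranes. Inactivity was defined at 10^-4 M. Values are means ± SEM of three to four competition experiments, each run in triplicate.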

Test [2] is described as follows: Hill slope was determined.
In test [3] the target is Glutamate receptor ionotropic, kainate. The experiment in a line: Binding affinity towards Ionotropic glutamate receptor kainate in rat brain. The format is tissue-based. A digest of the protocol: as §1
The target in test [4] is Glutamate receptor ionotropic, AMPA (Rattus norvegicus, UniProt P19490+P19491+P19492+P19493). Put plainly: Binding affinity towards AMPA receptor in rat brain. Format: tissue-based.

The Ki is the dissociation constant of the complex between target and ligand, obtained from inhibition or displacement. Higher therefore signals weaker binding. For `N[C@@H](Cn1c2c(c(=O)[nH]c1=O)CCC2)C(=O)O`, the NA entry in test [1] is “inactive”. In addition, the Hill coefficient in test [2] was 0.95 nH [middle of 8 runs]. In test [3], this compound had a Ki of 7.94 µM.
Turning to `N[C@@H](Cn1c2c(c(=O)[nH]c1=S)CCC2)C(=O)O`, the results for the Ki in test [3] and in test [4] were more than 10 µM and 1.37 µM, respectively.

Source of the values: ChEMBL document CHEMBL1134314, “Characterization of the 1H-cyclopentapyrimidine-2,4(1H,3H)-dione derivative (S)-CPW399 as a novel, potent, and subtype-selective AMPA receptor full agonist with partial desensitization properties” (J Med Chem, 2001).
